Experimental findings from ChEMBL document CHEMBL3259606, “Discovery of novel inhibitors targeting the macrophage migration inhibitory factor via structure-based virtual screening and bioassays” (J Med Chem, 2014) are described below.

Each structure is given as a SMILES string. Activity calls are given as the source filed them. The rule behind the calls is not given here.

One may read the IC50 as the concentration at which inhibition is half-maximal. Usually inhibition stands for the change of the read-out against control, counted positive when it falls.

Assay [1] addresses T1, Macrophage migration inhibitory factor (Homo sapiens, UniProt P14174).
T1 sequence (P14174 whole entry): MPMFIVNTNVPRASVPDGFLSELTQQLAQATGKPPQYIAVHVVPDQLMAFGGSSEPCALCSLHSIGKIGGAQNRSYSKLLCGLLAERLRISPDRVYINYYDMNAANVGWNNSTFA
The experiment in a line: (§1) Inhibition of recombinant human MIF tautomerase activity expressed in Escherichia coli using L-dopachrome methyl ester as substrate incubated for 30 mins prior to substrate addition measured for 3 mins.

For assay [2], the target named is T2, Macrophage migration inhibitory factor (Homo sapiens) (UniProt P14174).
T2 sequence (whole entry): T1 sequence (P14174 whole entry)
Briefly: Inhibition of recombinant MIF (unknown origin)-induced mouse RAW264.7 cell chemotactic migration at 20 uM preincubated for 30 mins followed by macrophage addition measured every 15 mins for 4 hrs relative to control. Summed up:
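Recombinant MIF with or without compound placed in the lower chamber of a CIM-16 plate 30 min before RAW 264.7 cells (20,000/well, serum-free medium) added to the upper chamber. Impedance-based migration on xCELLigence RTCA-DP read every 15 min for 4 h. Heat-inactivated MIF as negative control; % of MIF-alone migration; mean ± SD, n = 3.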

The test system of the next assay is RAW264.7. The experiment in a line: Antiinflammatory activity in mouse RAW264.7 cells assessed as inhibition of LPS-induced nitrite production at 40 uM after 24 hrs by Griess assay. The assay is classed as functional, cell-based. A digest of the protocol: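 RAW 264.7 macrophages (DMEM, 5% heat-inactivated FBS, 37 °C, 5% CO2) incubated 24 h with 0.1 μg/mL LPS with or without compound; nitrite in supernatant by Griess reagent. Mean ± SD, n = 3, representative of three independent experiments.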
(Nitrite, measured by Griess reagent, commonly stands in for NO production.)

Assay [3] addresses T2, Macrophage migration inhibitory factor (Homo sapiens). The experiment in a line: Inhibition of recombinant MIF (unknown origin)-induced ERK1/2 phosphorylation in mouse RAW264.7 cells at 20 uM preincubated for 30 mins followed by protein addition measured after 20 mins by Western blot analysis relative to control. The class given is cell-based. Summed up:
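RAW 264.7 cells given compound 30 min before MIF (0.1 μg/mL). Lysates taken 20 min after stimulation, separated on 12% SDS-PAGE and immunoblotted for phospho-ERK1/2 and total ERK1/2 (loading control), ECL detection. Densitometry expressed as % of MIF-alone band intensity.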

The target is the same in assay [4]. Described as §1.
The target is the same in assay [5]. The experiment in a line: Inhibition of recombinant MIF (unknown origin)-mediated glucocorticoid overriding activity in LPS-stimulated mouse RAW264.7 cells assessed as inhibition of dexamethasone-induced intracellular nitric oxide production at 20 uM preincubated for 30 mins followed by LPS challenge measured at 16 hrs by Griess assay relative to control. The assay is classed as cell-based. A digest of the protocol:
(§2)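 RAW 264.7 cells, 5 × 10^4/well in triplicate, pretreated 30 min with dexamethasone (0.1 μM) plus recombinant MIF (0.2 μM) with or without compound, then stimulated with LPS (0.1 μg/mL). TNF-α in supernatant by sandwich ELISA at 4 h; NO in supernatant by Griess reagent at 16 h. Mean ± SD, n = 3, three independent experiments.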

For assay [6] the target is unchanged. Briefly: Inhibition of recombinant MIF (unknown origin)-mediated glucocorticoid overriding activity in LPS-stimulated mouse RAW264.7 cells assessed as inhibition of dexamethasone-induced intracellular TNF-alpha production at 20 uM preincubated for 30 mins followed by LPS challenge measured at 4 hrs by ELISA relative to control. The class given is cell-based. Summed up:
as §2
(In general: An ELISA detects its analyte on a solid surface through an enzyme-linked reagent.)

Take `COc1ccc2c3c(c(=O)oc2c1OCC(=O)O)CCCC3`: the IC50 in assay [1] amounted to 25.8 µM.

Consider `COc1ccc(-c2cc(C)nc(SCc3cccc(C(=O)O)c3)n2)cc1`, for which the IC50 in assay [1] was found to be 45.5 µM.

Regarding `COc1cc(-c2nc3sc4c(c3c(=O)[nH]2)CCCC4)cc(Br)c1OCC(=O)O`, the IC50 in assay [1] turned out to be 22.6 µM.

Take `O=C(Nc1ccccc1C(=O)O)c1cc(S(=O)(=O)Nc2ccc(F)cc2)ccc1Cl`: in assay [1], the IC50 turned out to be 74.5 µM.

Consider `COc1cc(-c2nc3ccccc3s2)cc(Br)c1OCC(=O)O`, for which the figures for the inhibition in assay [2], in assay [3] and in assay [4] were 83%, 55% and “Dose-dependent effect”, respectively. Moreover, the inhibition entry in the assay with RAW264.7 is “Active”.

Regarding `COc1ccc(C(=O)O)cc1NC(=S)NC(=O)c1cc2ccccc2o1`, the inhibition was 131% in assay [5], 59% in assay [3], 131% in assay [6] and “Dose-dependent effect” in assay [4]. For the same compound, the inhibition result in the assay with RAW264.7 was “Active”.

Turning to `COC(=O)C[C@H]1CC(c2ccc(O)cc2)=NO1`, the inhibition is 128% in assay [5], 128% in assay [6] and “Dose-dependent effect” in assay [4]. For the same compound, the fold change (FC) in assay [2] worked out at 2.2. In addition, the inhibition result in assay [3] was “Active”.

Consider `Cc1c(CCC(=O)O)c(=O)oc2cc(OCc3ccccc3Br)ccc12`, for which, in assay [1], the IC50 came to 23.1 µM.

With `O=C(O)CCC(=O)Nc1nc(-c2cc3ccccc3oc2=O)cs1`, the IC50 in assay [1] is 102 µM.

Turning to `O=C(O)c1cccc(NC(=S)NC(=O)c2ccc(-c3ccccc3)cc2)c1`, the inhibition is 52% in assay [2], 43% in assay [3] and “Dose-dependent effect” in assay [4]. Moreover, the inhibition entry in the assay with RAW264.7 was “Active”.

On to `O=C(O)C[C@@H](Cc1ccccc1)c1ccco1`, for which the IC50 in assay [1] was found to be 85.6 µM.
